The list is not random: actives were taken first. Their share in the collection is about 2.3%.
TRPC4 PAM = allosterically enhances the mouse TRPC4 cation channel; Q9QUQ5; HEK293 TRPC4beta/mu-opioid, DAMGO EC20, Fluo-4 Ca2+ flux; active compounds read high; B-score at 10 µM; hit rate 0.42% among 310,000; AID 2227;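 active = B-score of calcium response area above 5 SD of library B-scores, with initial fluorescence ratio within 5 SD of library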;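 note: B-score of integrated fluorescence ratio over time as area under calcium response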
Target sequence (Q9QUQ5 whole entry, looked up): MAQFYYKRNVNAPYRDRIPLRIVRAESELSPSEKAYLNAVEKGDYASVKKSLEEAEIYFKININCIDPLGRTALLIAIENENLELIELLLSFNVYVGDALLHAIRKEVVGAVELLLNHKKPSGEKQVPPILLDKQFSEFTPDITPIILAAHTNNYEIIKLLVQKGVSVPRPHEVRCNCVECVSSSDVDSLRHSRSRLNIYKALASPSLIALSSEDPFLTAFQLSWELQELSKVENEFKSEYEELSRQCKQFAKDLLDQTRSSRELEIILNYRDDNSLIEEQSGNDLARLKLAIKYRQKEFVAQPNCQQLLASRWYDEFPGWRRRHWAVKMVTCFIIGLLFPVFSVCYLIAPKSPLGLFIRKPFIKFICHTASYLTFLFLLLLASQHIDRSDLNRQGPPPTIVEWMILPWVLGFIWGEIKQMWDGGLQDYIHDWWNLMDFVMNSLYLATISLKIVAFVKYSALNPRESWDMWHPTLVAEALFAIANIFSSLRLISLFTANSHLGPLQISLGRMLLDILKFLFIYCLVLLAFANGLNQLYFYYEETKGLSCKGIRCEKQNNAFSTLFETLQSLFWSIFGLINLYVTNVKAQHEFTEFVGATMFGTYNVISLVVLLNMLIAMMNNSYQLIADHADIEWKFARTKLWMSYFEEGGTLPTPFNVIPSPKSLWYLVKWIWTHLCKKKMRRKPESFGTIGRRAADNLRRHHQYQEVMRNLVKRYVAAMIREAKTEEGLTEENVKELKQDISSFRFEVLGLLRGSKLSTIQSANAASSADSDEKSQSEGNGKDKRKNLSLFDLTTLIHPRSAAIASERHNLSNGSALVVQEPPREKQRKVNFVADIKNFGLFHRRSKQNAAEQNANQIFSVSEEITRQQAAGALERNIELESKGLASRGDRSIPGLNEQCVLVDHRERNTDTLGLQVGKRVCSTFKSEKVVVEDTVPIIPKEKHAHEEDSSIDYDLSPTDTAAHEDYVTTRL
TRPC4 inh = inhibitors of mouse TRPC4 channel; Q9QUQ5; HEK293 TRPC4beta/mu-opioid, DAMGO-evoked Fluo4 calcium flux; active compounds read low; B-score at 10 µM; hit rate 0.39% among 300,000; AID 2247;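 active = B-score over 3 SD under the library average, no early fluorescence shift, positive overall ratio signal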
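Assay system: TRPC4beta/mu-opioid receptor HEK293 cell line; compound dosing: single concentration per test compound; detection: Fluo4 Ca2+ flux fluorescence; evaluation: per-well B score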
TRPC6 act = mouse TRPC6 channel activation. Q61143. AID 2550. B-score at 10 µM. HEK293-TRPC6 membrane potential dye fluorescence; active compounds read high. hit rate 0.13% among 310,000;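 active = B-score of the integrated fluorescence ratio above library mean plus 3 SD, and starting fluorescence ratio within library mean plus 5 SD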;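 note: higher score means more depolarization so channel activation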
TRPC4 act = TRPC4 (mouse) channel activation; B-score at 10 µM; hit rate 0.49% among 310,000; HEK293 TRPC4beta/mu-opioid, Fluo4 calcium fluorescence; active compounds read high; Q9QUQ5; AID 2237;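 active = B-score above 5 SD of library B-scores, and initial fluorescence ratio not above library mean plus 5 SD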;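 note: positive B-score marks a calcium rise read as TRPC4 activation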
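Assay system – TRPC4beta and mu-opioid receptor HEK293 stable cells · Measured by – Fluo4 fluorescence, kinetic · Schedule – dye loading 45 min room temperature, 110 s kinetic read · Read-out – B-scored integrated calcium fluorescence ratio · Controls – buffer and maximal DAMGO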
TRPC6 inhibitor = inhibitors of mouse TRPC6 channel | HEK293-TRPC6, membrane potential dye, ACh-evoked depolarization; active compounds read low | B-score at 10 µM | hit rate 1.1% among 310,000 | AID 2553;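 active = B-score under library mean minus 3 SD, initial fluorescence not abnormally high, positive integrated signal ratio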;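 note: B-score derived from integrated fluorescence ratio over the kinetic read; more negative B-score means stronger inhibition of depolarization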
TRPC4 sel inh 2 = second check of whether TRPC6 inhibitors also affect mouse TRPC4 | shares compounds with TRPC6 inhibitor | HEK293 TRPC4/MOR, membrane potential dye fluorescence; channel activated by saturating DAMGO dose | inhibition, % at 10 µM | hit rate 42% among 920;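 active = compounds whose fluorescence signal differed from control wells by over 3 SD, either direction, in both duplicate plates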
TRPC4 spec = selectivity of TRPC6 inhibitors: effect on mouse TRPC4 | hit rate 61% among 920 | HEK293 TRPC4/mu-opioid, membrane potential fluorescence | shares compounds with TRPC6 inhibitor | activity change, negative = inhibition, % at 10 µM;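 active = rise or fall in signal beyond 3 SD of buffer-only wells in both replicate plates, either sign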;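 note: integrated kinetic ratio of fluorescence range over baseline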
HEK293 MPD ctr 2-1 = second check of TRPC6 inhibitor effects in parental HEK293 cells | shares compounds with TRPC6 inhibitor | parental HEK293 membrane potential dye fluorescence; maximal acetylcholine challenge after compound addition | signal change vs control, % at 10 µM | hit rate 31% among 920 | AID 2779;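 active = membrane potential signal moving either way by over 3 SD of the maximum-effect control, in both duplicate plates, meaning non-specific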
HEK293 MPD ctr-1 = counter-screen for TRPC6 inhibitors: effect in parental HEK293 cells. shares compounds with TRPC6 inhibitor. parental HEK293 membrane potential dye fluorescence. membrane potential signal change, % at 10 µM. hit rate 60% among 920. AID 2780;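 active = membrane potential signal shifting up or down by more than 3 SD of buffer-only wells, on both duplicate plates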
HEK293 MPD ctr-2 = checks TRPC6 modulator effects in parental HEK293 cells; shares compounds with TRPC6 inhibitor; membrane potential dye fluorescence; membrane potential signal change, % at 10 µM; hit rate 51% among 2,400; AID 488924;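 active = membrane potential signal moves up or down beyond 5 SD from buffer-only wells, on both duplicate plates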
HEK293 MPD ctr 2-2 = second counter-screen for TRPC6 modulators: effect in parental HEK293 cells | membrane potential dye fluorescence; after compound, maximal acetylcholine stimulation | AID 488926 | shares compounds with TRPC6 inhibitor | hit rate 14% among 2,400 | inhibition, % at 10 µM;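 active = membrane potential signal drops by more than 5 SD from the mean control signal, in both duplicate plates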;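 note: plate controls were acetylcholine ECmax control wells for no effect and buffer only wells for full effect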
TRPC4 ctr mod = selectivity of TRPC6 modulators against mouse TRPC4; shares compounds with TRPC6 inhibitor; HEK293 TRPC4/mu-opioid, membrane potential fluorescence; percent change from control (negative = decrease, positive = increase), % at 10 µM; hit rate 69% among 2,400; AID 488927;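 active = membrane potential signal moved up or down beyond 5 SD of buffer control wells, in both duplicate plates, actives on both sides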;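 note: plate controls were assay buffer wells for no effect and DAMGO maximal-effect wells for full effect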
TRPC4 ctr inh 2 = second check of whether TRPC6 modulators also affect mouse TRPC4 | AID 488928 | HEK293 TRPC4/mu-opioid, membrane potential dye fluorescence; stimulated with maximal-effect DAMGO | inhibition, % at 10 µM | hit rate 55% among 2,400 | shares compounds with TRPC6 inhibitor;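 active = drop in membrane potential signal beyond 5 SD of the control wells in both duplicate plates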;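 note: TRPC4 counter screen for TRPC6 hits run under conditions tuned for TRPC6 not TRPC4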
TRPC6 inh conf = confirmation of mouse TRPC6 inhibitors | shares compounds with TRPC6 inhibitor | inhibition, % at 10 µM | hit rate 43% among 3,300 | HEK293-TRPC6, membrane potential dye, ACh-evoked depolarization;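 active = fluorescence ratio falls more than 5 SD below the full-stimulation control mean, in both duplicate runs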;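 note: integrated fluorescence ratio of peak minus minimum over baseline after agonist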
TRPC6 act confirm = confirmation of mouse TRPC6 activators; shares compounds with TRPC6 inhibitor; HEK293-TRPC6 membrane potential dye fluorescence, FDSS; activation, % at 10 µM; hit rate 11% among 2,800; AID 488961;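 active = ratio signal rise beyond 5 SD above unstimulated control wells' mean, seen in both duplicate runs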;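 note: plate controls were buffer EC0 wells for no effect and acetylcholine ECmax response for full effect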
Active calls of the source: *; i = inactive; x = no result given; + = active, no number.

SMILES	TRPC4 PAM	TRPC4 inh	TRPC6 act	TRPC4 act	TRPC6 inhibitor	HEK293 MPD ctr-2	HEK293 MPD ctr 2-2	TRPC4 ctr mod	TRPC4 ctr inh 2	TRPC6 inh conf	TRPC6 act confirm	others
CCOc1ccc(S(=O)(=O)N2CCC(C(=O)OC(C)C(=O)N(C)C3CCCCC3)CC2)cc1 (stereo not given)	i	i	i	i	i	x	x	x	x	x	x
CC1(c2ccc(C#N)cc2)NC(=O)N(CC(=O)Nc2cc(S(=O)(=O)N3CCOCC3)ccc2Cl)C1=O (stereo not given)	i	i	i	i	i	x	x	x	x	x	x
CS(=O)c1ccccc1-c1nc(-c2cccc(Cl)c2)no1 (stereo not given)	i	i	i	i	-9.8*	x	x	x	x	i	i	TRPC4 sel inh 2=i;TRPC4 spec=i;HEK293 MPD ctr 2-1=i;HEK293 MPD ctr-1=i
Cc1cc(N2CCN(S(=O)(=O)c3ccccc3)CC2)c2ccccc2n1	i	i	i	i	-8.9*	-187%*	i	-31%*	68%*	48%*	i
Cc1ccc(CN2CCNC(=O)C2CC(=O)N(C)CCc2ccccc2)cc1 (stereo not given)	i	i	i	i	i	x	x	x	x	x	x
Cc1c(NC(=O)c2ccc(-c3ccc([N+](=O)[O-])cc3Cl)o2)c(=O)n(-c2ccccc2)n1C	i	i	i	i	i	x	x	x	x	x	x
Cc1ccc(C(=O)NC(=S)Nc2ccc(CN3CCCCC3)cc2)c(C)c1	i	i	i	i	-6.3*	i	i	i	68%*	40%*	x
COc1ccc(NC(=O)Nc2nc(C)cc(C)n2)c(OC)c1	i	i	i	i	-5.4*	-75%*	i	-15%*	i	i	i
O=C(N/C(=C/c1ccco1)C(=O)N1CCCCC1)c1cccs1	i	i	i	i	i	x	x	x	x	x	x
C/C(=N\NC(=S)NC(C)C)c1ccccc1OC(F)F	i	i	i	i	-8.8*	x	x	x	x	i	i	TRPC4 sel inh 2=i;TRPC4 spec=i;HEK293 MPD ctr 2-1=i;HEK293 MPD ctr-1=i
CCOC(=O)c1c(-c2ccccc2)nnn1-c1nc(OCC)nc(N2CCCCC2)n1	i	i	16*	i	i	354%*	i	91%*	i	i	176%*
CN(C)c1ccc(Cl)cc1N	i	i	i	i	i	x	x	x	x	x	x
CCOC(=O)C(=O)Nc1ccc(OCc2ccccc2)cc1	i	i	i	i	i	x	x	x	x	x	x
CCC(CC)NCc1ccc2c(c1)c1ccccc1n2CC	i	i	i	i	i	x	x	x	x	x	x
Cc1c(CN(C)C)c2c(n1C)C(=O)c1ccc(Br)cc1-2	i	i	i	i	-11*	-178%*	67%*	-32%*	59%*	66%*	i
Cc1ccc(S(=O)(=O)NCCC(=O)N2CCOCC2)cc1C	i	i	i	i	i	x	x	x	x	x	x
CN(C)c1cc(NC(=O)CNC(C)(C)C)c2ccccc2n1	i	i	i	i	-9.2*	-192%*	i	-36%*	50%*	i	i
CC1CCCCN1S(=O)(=O)c1cnc(Cl)c(Br)c1 (stereo not given)	i	i	18*	i	i	i	i	i	i	x	164%*
O=c1c2ccccc2[nH]c(=S)n1CCCN1CCC(Cc2ccccc2)CC1	i	i	i	i	-5.9*	i	i	-10%*	80%*	56%*	i
N#Cc1c(-c2cccs2)nc(SCC(=O)c2cccs2)[nH]c1=O	i	i	12*	i	i	114%*	i	26%*	i	i	40%*
N#CC1=C(N)Oc2cc(N)ccc2C1c1ccc(F)cc1F (stereo not given)	i	i	39*	64*	i	121%*	i	i	i	i	27%*
CN1CCCC1CCNc1ccc2oc3ccccc3c(=O)c2c1 (stereo not given)	i	i	i	i	-5.6*	178%*	i	14%*	44%*	44%*	x
CCOC(=O)c1cnc2c(C)cc(C)cc2c1NCCCN1CCOCC1	i	i	i	i	-8.8*	x	x	x	x	65%*	i	TRPC4 sel inh 2=70%*;TRPC4 spec=i;HEK293 MPD ctr 2-1=-14%*;HEK293 MPD ctr-1=i
COc1cc(/C=C2/C(=O)N(c3cccc(Br)c3)N=C2C)cc(OC)c1O	i	i	i	i	-5.4*	i	i	-26%*	72%*	53%*	i
O/C(=C\c1ccc2ccccc2n1)c1ccncc1	i	i	46*	66*	i	+	+	186%*	48%*	x	314%*
Cc1ccc(NC(=O)Cc2nnc(SCC(=O)NC3CCCC3)n2C)c(C)c1	i	i	i	i	i	x	x	x	x	x	x
CC(=NCCCn1ccnc1)c1c(C)[nH]n(-c2ccc([N+](=O)[O-])cc2)c1=O	i	i	i	i	-5.5*	-208%*	i	-42%*	37%*	i	i
Cc1ccc(S(=O)(=O)/N=C2/NC(=O)/C(=C/c3cc([N+](=O)[O-])ccc3O)S2)cc1	i	i	62*	i	i	390%*	i	66%*	i	i	280%*
COc1ccc([N+](=O)[O-])cc1N(CC(O)CN(CC(C)C)CC(C)C)S(=O)(=O)c1ccccc1 (stereo not given)	i	i	i	i	i	x	x	x	x	x	x
